ChEMBL document CHEMBL4017499, “The Discovery of Novel Antimalarial Aminoxadiazoles as a Promising Nonendoperoxide Scaffold” (J Med Chem, 2017)
Converted amounts (≈) assume the structure as drawn. Values belong to the compound of their own block, whether it stands above or below them. The source made the active and inactive calls. The calls are words filed in the database; no cut-off is given here.

How the values were obtained:
Plasmodium falciparum [1] = assay: Antiplasmodial activity against Plasmodium falciparum 3D7A infected in red blood cells preincubated for 24 hrs followed by [3H]-hypoxanthine addition measured after 24 hrs by scintillation counting; type: functional, cell-based
Procedure, shortened: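 Whole-cell growth assay on sensitive P. falciparum strain 3D7A by [3H]hypoxanthine incorporation; two or three independent biological replicates per value.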

Liver = assay: Intrinsic clearance in human liver microsomes at 0.5 uM up to 45 mins in presence of NADPH by HPLC-MS/MS analysis; type: ADME, microsome; settings: 0.75 h
[2] = Lipophilicity, log D of compound at pH 7.4 by chromatographic method; type: physicochemical; settings: buffer
Plasmodium falciparum [3] = assay: Antimalarial activity against Plasmodium falciparum 3D7 0087/N9 infected in po dosed mouse assessed as average daily exposure in whole blood required to reduce parasitemia administered 3 days post infection dosed once a day for four consecutive days measured 7 days post dose; type: functional, organism-based
Mus musculus = assay: (§1) Clearance in CD1 mouse at 1 mg/kg, iv measured up to 24 hrs post dose by LC-MS/MS analysis; type: ADME, organism-based; settings: mouse, in vivo, 24 h
Procedure, shortened: (§2)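 Pharmacokinetics in mouse after a single intravenous dose of 1 mg/kg.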

[4] = Oral bioavailability in CD1 mouse at 10 mg/kg measured up to 24 hrs post dose by LC-MS/MS analysis; type: ADME, organism-based; settings: in vivo
Procedure, shortened: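 Oral bioavailability in mouse after a single oral dose of 10 mg/kg.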

Plasmodium falciparum [5] = assay: Antimalarial activity against Plasmodium falciparum 3D7 0087/N9 infected in po dosed SCID mouse assessed as reduction in parasitemia administered 3 days post infection dosed once a day for four consecutive days measured after 7 days; type: functional; settings: 3D7 0087/N9, po
Procedure, shortened: (§3)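 SCID mice engrafted with human parasite P. falciparum Pf 3D70087/N9; oral dosing started 3 days after infection, once daily for four consecutive days; parasitemia compared with untreated controls.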

[6] = Half life in CD1 mouse at 1 mg/kg, iv measured up to 24 hrs post dose by LC-MS/MS analysis; type: ADME, organism-based; settings: in vivo; procedure, shortened: as §2
[7] = Chemical stability in SGF media at pH 1.6 after 14 hrs; type: physicochemical; settings: simulated gi fluid, pH 1.6, 14 h
Procedure, shortened: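 Stability in simulated gastric fluid at pH 1.6, held at 37 °C for up to 24 h; checked for degradation products.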

Plasma [8] = assay: Drug metabolism in Swiss CD1 mouse assessed as 2-(3-(Pyridin-3-yl)-5-(trifluoromethyl)benzoyl)-N-(4-(pyrrolidin-1-ylmethyl)phenyl)hydrazinecarboxamide in plasma at 300 to 500 mg/kg, po by HPLC analysis; type: ADME, organism-based; settings: in vivo
Procedure, shortened: (§4)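 Mice given high oral doses (250/300 and 500 mg/kg); plasma analysed by HPLC for parent compound and breakdown products, expressed as percentage levels.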

Plasma [9] = assay: Drug level in Swiss CD1 mouse plasma treated with 5-(3-(Pyridin-3-yl)-5-(trifluoromethyl)phenyl)-N-(4-(pyrrolidin-1-ylmethyl)phenyl)-1,3,4-oxadiazol-2-amine at 500 mg/kg, po by HPLC analysis; type: ADME, organism-based; settings: in vivo; procedure, shortened: as §4
[10] = Solubility of the compound in fasted state stimulated intestinal fluid at pH 6.5 by HPLC analysis; type: physicochemical; settings: fasted state simulated intestinal fluid
Procedure, shortened: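 Solubility measured in fasted state simulated intestinal fluid, pH 6.5.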

Plasmodium falciparum [11] = assay: Antimalarial activity against Plasmodium falciparum 3D7 0087/N9 infected in SCID mouse assessed as reduction in parasitemia at 50 mg/kg, po administered 3 days post infection dosed once a day for four consecutive days measured 2 days; type: functional, organism-based; procedure, shortened: as §3
Plasmodium falciparum [12] = assay: Ratio of IC50 for chloroquine/pyrimethamine-resistant Plasmodium falciparum V1/S infected in red blood cells to IC50 for wild type Plasmodium falciparum 3D7A infected in red blood cells; type: functional
[13] = Ratio of IC50 for Plasmodium falciparum HB3 infected in red blood cells to IC50 for wild type Plasmodium falciparum 3D7A infected in red blood cells; type: functional
[14] = Ratio of IC50 for chloroquine/pyrimethamine-resistant Plasmodium falciparum Dd2 infected in red blood cells to IC50 for wild type Plasmodium falciparum 3D7A infected in red blood cells; type: functional
Plasmodium falciparum [15] = assay: Ratio of IC50 for pyrimethamine-resistant Plasmodium falciparum TC08 infected in red blood cells to IC50 for wild type Plasmodium falciparum 3D7A infected in red blood cells; type: functional
Plasmodium falciparum [16] = assay: Ratio of IC50 for chloroquine-resistant Plasmodium falciparum T9/94 infected in red blood cells to IC50 for wild type Plasmodium falciparum 3D7A infected in red blood cells; type: functional
Plasmodium falciparum [17] = assay: Ratio of IC50 for chloroquine/pyrimethamine/atovaquone-resistant Plasmodium falciparum Tm90C2B infected in red blood cells to IC50 for wild type Plasmodium falciparum 3D7A infected in red blood cells; type: functional
Plasmodium falciparum [18] = assay: Ratio of IC50 for chloroquine/atovaquone/cycloguanil-resistant Plasmodium falciparum FCR3 infected in red blood cells to IC50 for wild type Plasmodium falciparum 3D7A infected in red blood cells; type: functional
Plasmodium falciparum [19] = assay: Ratio of IC50 for chloroquine/pyrimethamine-resistant Plasmodium falciparum Tm90C2A infected in red blood cells to IC50 for wild type Plasmodium falciparum 3D7A infected in red blood cells; type: functional
[20] = as §1; type: ADME, organism-based; settings: CD1, mouse, in vivo; procedure, shortened: as §2
[21] = Volume of distribution at steady state in CD1 mouse at 1 mg/kg, iv measured up to 24 hrs post dose by LC-MS/MS analysis; type: ADME, organism-based; settings: in vivo, read-out: Vdss; procedure, shortened: as §2
Plasma [22] = assay: Drug level in Swiss CD1 mouse plasma treated with 5-([3,4'-Bipyridin]-2'-yl)-N-(4-(pyrrolidin-1-ylmethyl)phenyl)-1,3,4-oxadiazol-2-amine at 500 mg/kg, po by HPLC analysis; type: ADME, organism-based; settings: in vivo; procedure, shortened: as §4

SMILES: c1ccc(Nc2nnc(-c3cccc(-c4cccnc4)c3)o2)cc1
- IC50 (Plasmodium falciparum [1]): 1.7 µM
- intrinsic clearance (Liver): 1.8 mL/min/g

SMILES: CN1CCc2ccc(Nc3nnc(-c4cc(OC(F)(F)F)cc(-c5cccnc5)c4)o3)cc2C1
- IC50 (Plasmodium falciparum [1]): 0.22 µM
- intrinsic clearance (Liver): < 0.5 mL/min/g

SMILES: O=C(NNC(=O)c1cc(-c2cccnc2)cc(C(F)(F)F)c1)Nc1ccc(CN2CCCC2)cc1
- Drug metabolism (Plasma [9]): Metabolite_Detected

SMILES: CN1CCCc2ccc(Nc3nnc(-c4cccc(-c5cccnc5)c4)o3)cc2C1
- IC50 (Plasmodium falciparum [1]): 0.66 µM
- intrinsic clearance (Liver): 9.3 mL/min/g

SMILES: CN1CCc2ccc(Nc3nnc(-c4cccc(-c5cccnc5)c4)o3)cc2C1
- IC50 (Plasmodium falciparum [1]): 0.1 µM
- intrinsic clearance (Liver): 1.8 mL/min/g

SMILES: CN1CCc2ccc(Nc3nnc(-c4cc(-c5cccnc5)ccn4)o3)cc2C1
- IC50 (Plasmodium falciparum [1]): 0.2 µM
- AUCED90 (Plasmodium falciparum [3]): 1.4 µg.hr/ml/day
- intrinsic clearance (Liver): < 0.5 mL/min/g
- ED90 (Plasmodium falciparum [5]): 33.8 mg/kg
- solubility [10]: 390 µg/mL (≈ 1010 µM)

SMILES: CN1CCc2ccc(Nc3nnc(-c4cc(-c5cccnc5)cc(C(F)(F)F)c4)o3)cc2C1
- Ratio IC50 (Plasmodium falciparum [12]): 1
- IC50 (Plasmodium falciparum [1]): 0.02 µM
- Ratio IC50 [13]: 1
- Ratio IC50 [14]: 1
- Ratio IC50 (Plasmodium falciparum [15]): 1
- Ratio IC50 (Plasmodium falciparum [16]): 1
- Ratio IC50 (Plasmodium falciparum [17]): 1
- Ratio IC50 (Plasmodium falciparum [18]): 1
- AUCED90 (Plasmodium falciparum [3]): 2.2 µg.hr/ml/day
- Ratio IC50 (Plasmodium falciparum [19]): 1
- clearance [20]: 42 to 43 mL/min/kg
- Vd [21]: 3.5 L/kg
- bioavailability [4]: 90%
- intrinsic clearance (Liver): 0.9 mL/min/g
- ED90 (Plasmodium falciparum [5]): 9.3 mg/kg
- solubility [10]: 1.2 µg/mL (≈ 2.66 µM)

SMILES: O=C(O)c1cc(-c2cccnc2)ccn1
- Drug metabolism (Plasma [22]): Metabolite_Detected

Now from value to compound, other results behind:

- IC50 (Plasmodium falciparum [1]): 0.09 µM
- chromatographic logD [2]: 2.9
SMILES: CN(C)Cc1ccc(Nc2nnc(-c3cc(-c4cccnc4)cc(C(F)(F)F)c3)o2)cn1

- IC50 (Plasmodium falciparum [1]): 0.03 µM
- clearance (Mus musculus): 19.5 mL/min/kg
- bioavailability [4]: 89%
- chromatographic logD [2]: 3.3
- half-life [6]: 84 min
- Stability [7]: Unstable
- Drug metabolism (Plasma [8]): Metabolite_Detected
SMILES: FC(F)(F)c1cc(-c2cccnc2)cc(-c2nnc(Nc3ccc(CN4CCCC4)cc3)o2)c1
- AUCED90 (Plasmodium falciparum [3]): < 6.1 µg.hr/ml/day
- ED90 (Plasmodium falciparum [5]): < 20 mg/kg

- IC50 (Plasmodium falciparum [1]): 0.03 µM
- intrinsic clearance (Liver): 1.45 mL/min/g
SMILES: CN1CCc2ccc(Nc3nnc(-c4cncc(-c5cccnc5)c4)o3)cc2C1

- IC50 (Plasmodium falciparum [1]): 0.07 µM
SMILES: CN1CCc2ccc(Nc3nnc(-c4ccnc(-c5cccnc5)c4)o3)cc2C1

- IC50 (Plasmodium falciparum [1]): 0.02 µM
SMILES: CN1CCc2ncc(Nc3nnc(-c4cccc(-c5cccnc5)c4)o3)cc2C1

- IC50 (Plasmodium falciparum [1]): 0.03 µM
- clearance (Mus musculus): 76.9 mL/min/kg
- bioavailability [4]: 100%
- solubility [10]: 57 µg/mL (≈ 130 µM)
- chromatographic logD [2]: 3.2 to 3.3
- half-life [6]: 17.4 min
SMILES: CN(C)Cc1ccc(Nc2nnc(-c3cc(-c4cccnc4)cc(C(F)(F)F)c3)o2)cc1
- AUCED90 (Plasmodium falciparum [3]): < 2.5 µg.hr/ml/day
- ED90 (Plasmodium falciparum [5]): < 20 mg/kg
- Activity (Plasmodium falciparum [11]): Active
